{
  "source": "paper PMC10787258",
  "about": "(Current Research in Toxicology, 2023)",
  "key": {"[1]": {"molecular_target": "T1, human sodium iodide symporter (NIS) (Homo sapiens, UniProt Q92911)", "T1 sequence (Q92911 1-643)": "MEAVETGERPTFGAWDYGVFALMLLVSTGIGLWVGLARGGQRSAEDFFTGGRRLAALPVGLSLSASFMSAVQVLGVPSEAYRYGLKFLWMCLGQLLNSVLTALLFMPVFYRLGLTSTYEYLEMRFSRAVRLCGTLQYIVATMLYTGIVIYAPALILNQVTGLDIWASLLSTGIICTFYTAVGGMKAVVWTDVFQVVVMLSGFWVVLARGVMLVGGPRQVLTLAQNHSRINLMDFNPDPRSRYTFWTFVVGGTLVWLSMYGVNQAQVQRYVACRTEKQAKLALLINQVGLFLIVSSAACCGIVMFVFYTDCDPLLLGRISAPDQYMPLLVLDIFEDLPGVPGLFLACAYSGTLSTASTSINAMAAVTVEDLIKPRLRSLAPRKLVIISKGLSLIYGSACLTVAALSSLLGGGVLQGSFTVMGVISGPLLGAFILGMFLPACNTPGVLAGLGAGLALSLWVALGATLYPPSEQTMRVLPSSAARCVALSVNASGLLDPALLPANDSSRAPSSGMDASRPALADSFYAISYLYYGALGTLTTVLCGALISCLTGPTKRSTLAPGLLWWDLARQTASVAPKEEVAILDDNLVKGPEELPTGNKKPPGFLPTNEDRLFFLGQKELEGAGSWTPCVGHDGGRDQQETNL", "assay": "hNIS-HEK293T-EPA radioactive iodide uptake", "assay_type": "cell-based"}, "[2]": {"system": "juvenile male and female Sprague-Dawley rats", "assay": "Four-day oral exposure, serum thyroid hormones", "assay_type": "in vivo, rat", "procedure,_shortened": "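Weanling Sprague-Dawley rats arrived PND21 and were fed AIN-93 diet (iodide 225 ng/g). Groups were weight-ranked, n = 6 per sex per dose. Daily oral gavage PND 27–30 at 0, 125, 250 or 500 mg/kg in 1 % methyl cellulose suspension, adjusted to daily body weight. Decapitation ~2 hr after 4th dose. Trunk serum total T4/T3 by RIA kits (LOD 1.24, 0.50 ng/ml). One-way ANOVA, Dunnett's; mean ± SEM.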"}, "[3]": {"system": "juvenile male Sprague-Dawley rats", "assay": "Eight-day oral exposure, serum thyroid hormones, TSH and thyroid weight", "assay_type": "in vivo, rat"}, "[4]": {"assay": "Oxyfluorfen quantitation in serum and thyroid gland", "assay_type": "in vivo, rat", "procedure,_shortened": "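Serum came from 4-day gavage (0–500 mg/kg) and male 8-day gavage (PND27–34, 0–62.5 mg/kg); thyroids came from 8-day rats. Serum (60 µL) was spiked with d5-labelled internal standard, equilibrated 30 min at room temperature, then protein-precipitated with acetonitrile. LC/MS/MS used positive ESI in MRM mode with isotope dilution and serum-matched calibration (2.5–5000 ng/ml). LOQ 25 ng/mL serum, 2.5 ng/g thyroid; results below LOQ reported ND.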"}, "[5]": {"assay": "Body weight, percent growth and general toxicity in 4- and 8-day studies", "assay_type": "in vivo, rat"}, "hNIS-HEK293T-EPA cells": {"system": "hNIS-HEK293T-EPA cells", "settings": "any concentration tested up to 100 μM; ref Buckalew et al., 2020; cited from earlier work"}, "FRTL-5 cells": {"system": "FRTL-5 cells", "settings": "any concentration tested up to 100 μM; ref Buckalew et al., 2020; cited from earlier work"}, "[6]": {"settings": "cited from earlier work"}, "[7]": {"settings": "higher purity (>98 %) oxyfluorfen; ref RED 2002; 2019; cited from earlier work"}, "liver": {"system": "liver", "settings": "98 % pure technical grade, up to 73 mg/kg; ref U.S. EPA, 2021; cited from earlier work"}, "mouse and rabbit": {"system": "mouse and rabbit", "settings": "mouse and rabbit studies; ref U.S. EPA, 2021; cited from earlier work"}, "thyroid cancer": {"system": "thyroid cancer", "settings": "human epidemiology, California; ref Omidakhsh et al., 2022; cited from earlier work"}, "thyroid peroxidase": {"system": "thyroid peroxidase", "settings": "ToxCast in vitro; ref Paul Friedman et al., 2016; cited from earlier work"}, "deiodinase": {"system": "deiodinase", "settings": "ToxCast in vitro; ref Olker et al., 2019; cited from earlier work"}, "[8]": {"settings": "8 days oral, any treatment group (0.8125 to 62.5 mg/kg)"}},
  "note": "“Also recorded” adds a separate entry of the source.",
  "data": [
    {"smiles": "CCOc1cc(Oc2ccc(C(F)(F)F)cc2Cl)ccc1[N+](=O)[O-]", "note": "[oxyfluorfen, 2-chloro-1-(3-ethoxy-4-nitrophenoxy)-4(trifluoromethyl)benzene]", "values": [
      {"measurement": "IC50", "setting": "[1]", "result": 2000, "unit": "nM"},
      {"measurement": "Decrease in serum T3", "setting": "[2]; female, 4 days oral, 125 mg/kg", "result": 18, "unit": "%"},
      {"measurement": "Decrease in serum T4", "setting": "[2]; female, 4 days oral, 125 mg/kg", "result": "~55", "unit": "%"},
      {"measurement": "Serum T3 vs control", "setting": "[2]; female, 4 days oral, 125 mg/kg", "result": "significantly suppressed"},
      {"measurement": "Serum T3 vs control", "setting": "[2]; female, 4 days oral, 250 mg/kg", "result": "not significantly suppressed"},
      {"measurement": "Serum T3 vs control", "setting": "[2]; female, 4 days oral, 500 mg/kg", "result": "significantly suppressed"},
      {"measurement": "Total serum thyroxine (T4)", "setting": "[2]; male and female, 4 days, all doses (125, 250, 500 mg/kg/day)", "result": "suppressed"},
      {"measurement": "Decrease in serum T3", "setting": "[2]; male, 4 days oral, 125 mg/kg", "result": 35, "unit": "%"},
      {"measurement": "Decrease in serum T4", "setting": "[2]; male, 4 days oral, 125 mg/kg", "result": 68, "unit": "%"},
      {"measurement": "Suppression of serum T3", "setting": "[2]; male, 4 days oral, 125 to 500 mg/kg", "result": "approximately 30%"},
      {"measurement": "Suppression of serum T4", "setting": "[2]; male, 4 days oral, all doses (125, 250, 500 mg/kg)", "result": 70, "unit": "%"},
      {"measurement": "LOEL for suppression of serum T4", "setting": "[3]; 8-day daily oral exposure", "result": 3.25, "unit": "mg/kg"},
      {"measurement": "NOEL for serum T4", "setting": "[3]; 8-day daily oral exposure", "result": 1.625, "unit": "mg/kg"},
      {"measurement": "LOEL for suppression of serum T3", "setting": "[3]; 8-day oral exposure", "result": 62.5, "unit": "mg/kg/day"},
      {"measurement": "LOEL for suppression of serum T4", "setting": "[3]; 8-day oral exposure", "result": 3.25, "unit": "mg/kg/day"},
      {"measurement": "Serum T3 vs control", "setting": "[3]; 8 days oral, 62.5 mg/kg", "result": "significantly suppressed"},
      {"measurement": "Serum T3 vs control", "setting": "[3]; 8 days oral, 15 and 31.25 mg/kg", "result": "non-significant decrease"},
      {"measurement": "Serum TSH", "setting": "[3]; [8]", "result": "no significant differences; also recorded: No significant effects; also recorded: no significant changes"},
      {"measurement": "Thyroid weight", "setting": "[3]; [8]", "result": "No changes; also recorded: no significant differences"},
      {"measurement": "Serum oxyfluorfen detection", "setting": "[4]; all treated serum samples, 4- and 8-day studies", "result": "detected"},
      {"measurement": "Kp at 8 days", "setting": "[4]; male, Sprague-Dawley, rat, thyroid gland / serum, oral, 62.5 mg/kg", "result": "2 to 3"},
      {"measurement": "Final body weight or percent growth", "setting": "[5]; 4- or 8-day treatment, any dose, male or female", "result": "did not significantly affect"},
      {"measurement": "Visible signs of toxicity", "setting": "[5]; daily observations, all treated animals", "result": "no visible signs of toxicity"},
      {"measurement": "Cytotoxicity", "setting": "hNIS-HEK293T-EPA cells", "result": "no observed cytotoxicity; also recorded: no confounding cytotoxicity"},
      {"measurement": "Cytotoxicity", "setting": "FRTL-5 cells", "result": "no observed cytotoxicity; also recorded: no confounding cytotoxicity"},
      {"measurement": "Tissues with the highest levels of oxyfluorfen", "setting": "[6]; following acute exposure, ref U.S. EPA, 2019", "result": "lung, thyroid, liver, ovaries, kidneys, adrenals and fat"},
      {"measurement": "Half-life", "setting": "[6]; in the rat, ref 2002 RED", "result": "approximately 30 h"},
      {"measurement": "Acute oral, dermal, and inhalation toxicity", "setting": "[7]", "result": "low oral toxicity"},
      {"measurement": "Liver tumor incidence", "setting": "liver", "result": "has not shown liver tumor incidence"},
      {"measurement": "Current guideline NOELs and LOELs", "setting": "mouse and rabbit", "result": 33, "unit": "mg/kg"},
      {"measurement": "Association with the occurrence of thyroid cancer", "setting": "thyroid cancer", "result": "increased odds ratio"},
      {"measurement": "Activity in thyroid peroxidase inhibition assay", "setting": "thyroid peroxidase", "result": "no reported thyroid activity"},
      {"measurement": "Activity in deiodinase inhibition assay", "setting": "deiodinase", "result": "no reported thyroid activity"}
    ]}
  ]
}
